Assay results collected from several papers.
Target: Serine/threonine-protein kinase Nek2 (NEK2, Homo sapiens, UniProt P51955)

Compound	test	setting	endpoint	result
CN(c1ncccc1CNc1nc(Nc2ccc3c(c2)CC(=O)N3)ncc1C(F)(F)F)S(C)(=O)=O	enzyme activity, inhibitor	1 µM	inhibition	4.1%
CCN(CC)CCNC(=O)c1c(C)[nH]c(/C=C2\C(=O)Nc3ccc(F)cc32)c1C	enzyme activity, inhibitor	0.3 µM	inhibition	9%
COc1cc2ncnc(Nc3ccc(Oc4ccccc4)c(C)c3C)c2cc1OC	enzyme activity, inhibitor	1 µM	inhibition	1%
N#CCCc1ccc2c(c1)-c1[nH]c3ccc([N+](=O)[O-])cc3c1CC(=O)N2	cell-free assay	0.5 µM	remaining signal	92.7%
CS(=O)(=O)NCC[C@H](NC(=O)c1cncc2c1cnn2-c1ccc(F)cc1)c1ccnc(S(C)(=O)=O)c1	cell-free assay, competition with immobilised ligand	1 µM	remaining binding	97%
Cc1cnc(NC2CCOCC2)nc1-n1cnc(C(=O)NC(CN)c2cc(F)cc(Cl)c2)c1 (stereo not drawn)	enzyme activity, inhibitor, radiometric	1 µM	remaining activity	36%
Cc1noc([C@H]2C[C@@H](c3ccc(C(F)(F)F)cc3)CN(C(=O)N3CCS(=O)(=O)C3)C2)n1	cell-free assay, competition with immobilised ligand	1 µM	remaining binding	100%
Cc1ccc(NC(=O)c2ccc(CN3CCN(C)CC3)cc2)cc1Nc1nc(-c2cccnc2)cs1	cell-free assay	0.5 µM	remaining signal	96.7%
O=C(Nc1cnn(-c2csc(C(=O)NC3COC3)c2)c1)Nc1c(F)cccc1Cl	enzyme activity, inhibitor	5 µM	remaining activity	96.2%
CC(C)(C)c1nc2c(s1)c1nc(N)ncc1c1ccc(NS(=O)(=O)c3c(F)cccc3F)c(F)c12	enzyme activity, inhibitor, radiometric	1 µM	remaining activity	103%
Nc1cnc(N2CCc3cc(S(=O)(=O)Nc4c(F)cc(Cl)cc4F)cc(N4CCCC4=O)c32)nc1	cell-free assay, competition with immobilised ligand	1 µM	remaining binding	89%
CC/C(=N\NC(=O)NCc1cccc(O)c1)c1ccc(O)c(C)c1O	enzyme activity, inhibitor	0.1 µM	inhibition	-2.4%
CNC(=O)c1cc(Oc2ccc(NC(=O)Nc3ccc(Cl)c(C(F)(F)F)c3)cc2)ccn1	enzyme activity, inhibitor	10 µM	inhibition	-16%
CNC(=O)c1ccc(Nc2ncc(C(F)(F)F)c(NCc3nccnc3N(C)S(C)(=O)=O)n2)cc1	cell-free assay, competition with immobilised ligand	0.1 µM	remaining binding	75%
FC(F)c1nc2ccccc2n1-c1nc(N2CCOCC2)nc(N2CCOCC2)n1	enzyme activity, inhibitor	10 µM	remaining activity	106%
CN(C)C1CCN(CC#Cc2nn(C3CCCC3)c3nc(NCc4ccccc4)ncc23)C1 (stereo not drawn)	enzyme activity, inhibitor, FRET	1 µM	inhibition	4%
Nc1nc(NC2CCCCC2)sc1C(=O)c1ccccc1	enzyme activity, inhibitor	10 µM	remaining activity	93%
CN(C)CC#Cc1ccc(OCCCc2sc(N3CCc4cccc(C(=O)Nc5nc6ccccc6s5)c4C3)nc2C(=O)O)c(F)c1	cell-free assay, competition with immobilised ligand	1 µM	remaining binding	92%
CN1CCC2(CC1)NC(=O)c1c(c3ccc(Cl)c(Cl)c3n1C)C2C#N (racemic)	thermal stability, DSF	10 µM	ΔTm	0.1 °C
CCN(CC)c1ccc(C2=NNC(=O)CC2C)cc1[N+](=O)[O-] (stereo not drawn)	enzyme activity, inhibitor	10 µM	remaining activity	91%

Compound	test	setting	endpoint	result
CSc1nc(C)c(-c2ccnc(Nc3ccc(N4CCOCC4)cc3)c2)[nH]1	enzyme activity, inhibitor	10 µM	inhibition	20%
Oc1cccc(-c2nc(N3CCOCC3)c3oc4ncccc4c3n2)c1	enzyme activity, inhibitor	10 µM	remaining activity	86%
COc1cc(Nc2cnc(C#N)c(O[C@H](C)CN(C)C)n2)ncc1-c1cnn(C)c1	enzyme activity, inhibitor, radiometric	1 µM	remaining activity	58%
COc1cc(Cl)c(C(=O)N[C@@H](CN[C@H]2CC[C@@H](N)CC2)Cc2ccc(C#N)cc2)cc1-c1ccc(CN[C@H](C)c2ccc(C)cc2)o1	enzyme activity, inhibitor	1 µM	remaining activity	114%
CNc1cccc2cc(C(=O)Nc3ccc(C(=O)O)cc3)c(=O)[nH]c12	enzyme activity, inhibitor	10 µM	inhibition	3.2%
Cc1ccc(NC(=O)c2ccc(C)c(C(F)(F)F)c2)cc1C#Cc1nn(C2CCC(O)CC2)c2ncnc(N)c12 (stereo not drawn)	cell-free assay	10 µM	remaining signal	117%
CN(C(=O)c1ccccc1)c1cc(N(C)c2ccc3c(c2)CCc2ccc(C(=O)NCCN4CCOCC4)cc2C3=O)ccc1F	cell-free assay, competition with immobilised ligand	1 µM	remaining binding	96%
CN1CC(Oc2cnc(C#N)cc2-c2ccn3nc(NC(=O)C4CC4)cc3c2)C1	enzyme activity, inhibitor	1 µM	inhibition	5%
Cn1c2c(c3ccc(Cl)c(Cl)c31)C(C#N)C1(CCOCC1)NC2=O (stereo not drawn)	thermal stability, DSF	10 µM	ΔTm	-0.2 °C
Cc1ccc(C(=O)Nc2ccc(CN3CCN(C)CC3)c(C(F)(F)F)c2)cc1C#Cc1cnc2cccnn12	enzyme activity, inhibitor	23.5 nM	remaining activity	92%
CNCc1ccc(-c2cc(-c3nc(-c4ccc(S(=O)(=O)C(C)C)cc4)cnc3N)on2)cc1	enzyme activity, inhibitor	2 µM	inhibition	2%
FC(F)(F)Oc1cccc(-c2cnc3ccc(-c4ccncc4)nn23)c1	enzyme activity, inhibitor, radiometric	5 µM	activity vs control	88%
O=C(NS(=O)(=O)c1ccc(NCC2CCOCC2)c([N+](=O)[O-])c1)c1ccc(N2CCN(Cc3ccc(C(F)(F)F)cc3-c3ccc(Cl)cc3)CC2)cc1Oc1cnc2[nH]ccc2c1	cell-free assay, competition with immobilised ligand	1 µM	remaining binding	100%
COc1cc2ncnc(Nc3ccc(F)c(Cl)c3)c2cc1OCCCN1CCOCC1	cell-free assay	0.5 µM	remaining signal	98.4%
Cc1ccc(Nc2nccc(N(C)c3ccc4c(C)n(C)nc4c3)n2)cc1S(N)(=O)=O	enzyme activity, inhibitor	0.3 µM	inhibition	2%
CCN1CCC2(CC1)NC(=O)c1c(c3ccc(Cl)c(Cl)c3n1C)C2C#N (racemic)	thermal stability, DSF	10 µM	ΔTm	0 °C
FC(F)(F)c1ccc2c(c1)nc(-c1cccnc1)n2C1CC1	cell-free assay, competition with immobilised ligand	1 µM	remaining binding	100%
Cn1c2c(c3ccc(Cl)c(Cl)c31)C(C#N)C1(CCCC1)NC2=O (stereo not drawn)	thermal stability, DSF	10 µM	ΔTm	0.3 °C
C=CC(=O)Nc1cc(Nc2nccc(Nc3cc(Cl)c(F)cc3C(C)(C)O)n2)c(OC)cc1N1CC[C@@H](N(C)C)C1	enzyme activity, inhibitor	1 µM	inhibition	5%
